The target of experiment [1] is T1, Delta-type opioid receptor (Homo sapiens, UniProt P41143). Nature of the experiment: Displacement of [3H]-naltrindole from human delta opioid receptor expressed in CHO cells after 3 hrs by scintillation counting analysis. The format is cell-based. The method in brief:
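Binding used CHO-cell membranes bearing human δ receptor and 0.2 nM (final) [3H]naltrindole, incubated 3 h at 25 °C in 50 mM Tris-HCl pH 7.5. Nonspecific binding was defined with 100 μM naloxone. Samples were glass-fiber filtered, washed with cold buffer and scintillation counted. IC50 came from a log-probit least-squares fit and was converted to Ki as IC50/(1+S).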
For orientation: Displacement assays read how much labelled ligand stays bound in the presence of the test substance.

The target in experiment [2] is Mu-type opioid receptor (Homo sapiens, UniProt P35372). Nature of the experiment: Displacement of [3H]-DAMGO from human mu opioid receptor expressed in CHO cells after 60 mins by scintillation counting analysis. The format is cell-based. The method in brief: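 Membranes from CHO cells stably expressing human μ receptor were incubated with 0.25 nM (final) [3H]DAMGO in 50 mM Tris-HCl pH 7.5 for 60 min at 25 °C. Bound radioligand was separated by glass-fiber filtration with cold buffer washes and counted by scintillation. IC50 came from a least-squares log-probit fit, and Ki from IC50/(1+S).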
Sequence of Mu-type opioid receptor (P35372 whole entry): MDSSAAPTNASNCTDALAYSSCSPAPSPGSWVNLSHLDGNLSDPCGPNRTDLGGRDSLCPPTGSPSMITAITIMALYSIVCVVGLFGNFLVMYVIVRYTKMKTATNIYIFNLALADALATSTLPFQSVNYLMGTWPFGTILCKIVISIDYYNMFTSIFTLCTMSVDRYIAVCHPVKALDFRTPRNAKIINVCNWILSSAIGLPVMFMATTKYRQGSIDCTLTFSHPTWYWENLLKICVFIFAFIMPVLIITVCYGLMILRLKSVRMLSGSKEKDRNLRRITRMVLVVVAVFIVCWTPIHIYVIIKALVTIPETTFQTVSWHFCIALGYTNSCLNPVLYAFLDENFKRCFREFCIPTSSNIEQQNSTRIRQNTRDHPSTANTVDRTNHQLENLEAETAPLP

The target of experiment [3] is Kappa-type opioid receptor (Homo sapiens, UniProt P41145). Nature of the experiment: Displacement of [3H]-U69593 from human kappa opioid receptor expressed in CHO cells after 60 mins by scintillation counting analysis. The format is cell-based. In outline: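 Human κ receptor stably expressed in CHO cells was used as a membrane prep. It was incubated with 1 nM (final) [3H]U69,593 for 60 min at 25 °C in 50 mM Tris-HCl pH 7.5, with 10 μM naloxone defining nonspecific binding. Samples were filtered through glass-fiber filters presoaked ≥30 min in 0.1% polyethylenimine, washed cold and scintillation counted. Ki was derived from a log-probit IC50 via IC50/(1+S).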
Sequence of Kappa-type opioid receptor (P41145 whole entry): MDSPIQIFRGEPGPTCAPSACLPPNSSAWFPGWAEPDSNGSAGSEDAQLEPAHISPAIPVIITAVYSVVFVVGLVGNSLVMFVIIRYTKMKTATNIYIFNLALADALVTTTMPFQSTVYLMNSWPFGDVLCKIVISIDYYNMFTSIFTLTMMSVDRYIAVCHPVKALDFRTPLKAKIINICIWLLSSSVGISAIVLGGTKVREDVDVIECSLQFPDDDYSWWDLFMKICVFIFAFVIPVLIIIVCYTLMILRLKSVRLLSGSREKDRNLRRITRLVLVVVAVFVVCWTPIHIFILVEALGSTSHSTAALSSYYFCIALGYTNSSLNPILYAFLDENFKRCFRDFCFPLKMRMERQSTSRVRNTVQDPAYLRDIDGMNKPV

The target of experiment [4] is T1, Delta-type opioid receptor. Description: Displacement of [3H]-naltrindole from human delta opioid receptor expressed in CHO cells at 10 uM after 3 hrs by scintillation counting analysis relative to control. The format is cell-based.
In experiment [5] the test system is Mus musculus. Nature of the experiment: Antinociceptive activity in icv dosed CD-1 mouse by 55 degC warm water tail-flick test. The format is functional. In outline: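 Male CD-1 mice (27−30 g), 8−10 per group. Compound in distilled water, given icv under light ether anaesthesia, 2 mm caudal and 2 mm lateral from bregma. 55 °C warm-water tail-flick: baseline latency taken first, and mice not responding within 5 s excluded. Retested at various times after dosing. %Antinociception = 100(test − control latency)/(10 − control latency). A50 doses derived.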

In experiment [6] the test system is Mus musculus. Nature of the experiment: Antinociceptive activity in iv dosed CD-1 mouse by 55 degC warm water tail-flick test. The format is functional. The method in brief: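 Male CD-1 mice (27−30 g), 8−10 per group. Compound in 0.9% saline, injected into the tail vein at 0.1 mL/10 g after the vein was dilated in 40 °C water. Tail immersion in 55 °C water, with baseline latency first and 5 s non-responders excluded. Tested at intervals post-dose. %Antinociception = 100(test − control latency)/(10 − control latency). A50 values obtained.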
On the technique in general: Hot-plate and tail-flick tests time the reaction to a heat stimulus.

Non-standard residues stand in square brackets, D forms with d. Residues, ends and D or L forms follow the SMILES beside them. *: point of attachment. βGlc = OC[C@H]1O[C@@H](*)[C@H](O)[C@@H](O)[C@@H]1O; Aib = CC(C)(N)C(=O)O; GABA = NCCCC(=O)O

T1 sequence (P41143 whole entry): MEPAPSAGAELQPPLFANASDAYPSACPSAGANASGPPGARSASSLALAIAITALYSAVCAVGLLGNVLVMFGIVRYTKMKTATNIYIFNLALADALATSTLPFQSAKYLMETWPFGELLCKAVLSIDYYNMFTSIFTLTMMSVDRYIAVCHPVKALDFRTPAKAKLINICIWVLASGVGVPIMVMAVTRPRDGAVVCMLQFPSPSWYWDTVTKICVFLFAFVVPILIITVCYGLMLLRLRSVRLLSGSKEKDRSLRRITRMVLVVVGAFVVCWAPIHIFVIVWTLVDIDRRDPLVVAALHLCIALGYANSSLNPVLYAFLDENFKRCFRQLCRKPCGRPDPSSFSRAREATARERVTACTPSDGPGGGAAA

Take `CC(C)C[C@H](NC(=O)[C@H](CO[C@@H]1O[C@H](CO)[C@@H](O)[C@H](O)[C@H]1O)NC(=O)[C@H](CCCCN)NC(=O)[C@H](CC(C)C)NC(=O)[C@H](C)NC(=O)[C@H](CC(N)=O)NC(=O)[C@H](CCCCN)NC(=O)C(C)(C)NC(=O)[C@H](CC(C)C)NC(=O)[C@H](CC(N)=O)NC(=O)CNC(=O)CNC(=O)[C@H](Cc1ccccc1)N(C)C(=O)CNC(=O)[C@@H](C)NC(=O)[C@@H](N)Cc1ccc(O)cc1)C(N)=O`: the Ki (in general, the dissociation constant of the complex between target and ligand, obtained from inhibition or displacement) came to 430 nM in experiment [1], 0.24 nM in experiment [2] and 11 nM in experiment [3].
For `CC(C)C[C@H](NC(=O)[C@H](CO[C@@H]1O[C@H](CO)[C@@H](O)[C@H](O)[C@H]1O)NC(=O)[C@H](CCCCN)NC(=O)[C@H](CC(C)C)NC(=O)[C@H](C)NC(=O)[C@H](CCCCN)NC(=O)[C@H](CCC(=O)O)NC(=O)C(C)(C)NC(=O)[C@H](CC(C)C)NC(=O)[C@H](CC(N)=O)NC(=O)[C@H]1CCCN1C(=O)[C@H](CC(C)C)NC(=O)[C@H](Cc1ccccc1)NC(=O)CNC(=O)[C@@H](NC(=O)[C@@H](N)Cc1ccc(O)cc1)[C@@H](C)O)C(N)=O`, the Ki is 73 nM in experiment [1] (cho), 27 nM in experiment [2] (cho) and 78 nM in experiment [3] (cho).
With `CC(C)C[C@H](NC(=O)[C@H](CO[C@@H]1O[C@H](CO)[C@@H](O)[C@H](O)[C@H]1O)NC(=O)[C@H](CCCCN)NC(=O)[C@H](CC(C)C)NC(=O)[C@H](C)NC(=O)[C@H](CCCCN)NC(=O)[C@H](CCC(=O)O)NC(=O)C(C)(C)NC(=O)[C@H](CC(C)C)NC(=O)[C@H](CC(N)=O)NC(=O)CCNC(=O)[C@H](Cc1ccccc1)N(C)C(=O)CNC(=O)[C@@H](C)NC(=O)[C@@H](N)Cc1ccc(O)cc1)C(N)=O`, the results for the Ki in experiment [1], in experiment [2] and in experiment [3] were 1400 nM, 4.8 nM and 200 nM, respectively.
Turning to `CC(C)C[C@H](NC(=O)[C@H](CO[C@@H]1O[C@H](CO)[C@@H](O)[C@H](O)[C@H]1O)NC(=O)[C@H](CCCCN)NC(=O)[C@H](CC(C)C)NC(=O)[C@H](C)NC(=O)[C@H](CCCCN)NC(=O)[C@H](CCC(=O)O)NC(=O)C(C)(C)NC(=O)[C@H](CC(C)C)NC(=O)[C@H](CC(N)=O)NC(=O)CNC(=O)[C@H](CC(C)C)NC(=O)[C@H](Cc1ccccc1)NC(=O)CNC(=O)[C@@H](NC(=O)[C@@H](N)Cc1ccc(O)cc1)[C@@H](C)O)C(N)=O` (H-YTGFLGNL[Aib]EKALKS(βGlc)L-NH2), the results for the Ki in experiment [1], in experiment [2] and in experiment [3] were 31 nM, 26 nM and 14 nM, respectively.
In the case of `CC(C)C[C@H](NC(=O)[C@H](CO[C@@H]1O[C@H](CO)[C@@H](O)[C@H](O)[C@H]1O)NC(=O)[C@H](CCCCN)NC(=O)[C@H](CC(C)C)NC(=O)[C@H](C)NC(=O)[C@H](CCCCN)NC(=O)[C@H](CCC(=O)O)NC(=O)C(C)(C)NC(=O)[C@H](CC(C)C)NC(=O)[C@H](CC(N)=O)NC(=O)[C@@H]1CCCN1C(=O)CCNC(=O)[C@H](Cc1ccccc1)N(C)C(=O)CNC(=O)[C@@H](C)NC(=O)[C@@H](N)Cc1ccc(O)cc1)C(N)=O`, the results for the inhibition constant Ki in experiment [1], in experiment [2] and in experiment [3] were 1200 nM, 5.6 nM and 100 nM, respectively.
With `CC(C)C[C@H](NC(=O)[C@H](CO[C@@H]1O[C@H](CO)[C@@H](O)[C@H](O)[C@H]1O)NC(=O)[C@H](CC(N)=O)NC(=O)[C@H](CC(C)C)NC(=O)[C@H](C)NC(=O)[C@H](CC(N)=O)NC(=O)[C@H](CC(N)=O)NC(=O)C(C)(C)NC(=O)[C@H](CC(C)C)NC(=O)[C@H](CC(N)=O)NC(=O)CNC(=O)CNC(=O)[C@H](Cc1ccccc1)N(C)C(=O)CNC(=O)[C@@H](C)NC(=O)[C@@H](N)Cc1ccc(O)cc1)C(N)=O`, the Ki was determined as 5.2 nM in experiment [2] and 340 nM in experiment [3]. This compound had an Activity in experiment [4] of 22%.
Take `CC(C)C[C@H](NC(=O)[C@H](CO[C@@H]1O[C@H](CO)[C@@H](O)[C@H](O)[C@H]1O)NC(=O)[C@H](CCCCN)NC(=O)[C@H](CC(C)C)NC(=O)[C@H](C)NC(=O)[C@H](CCCCN)NC(=O)[C@H](CCC(=O)O)NC(=O)C(C)(C)NC(=O)[C@H](CC(C)C)NC(=O)[C@H](CC(N)=O)NC(=O)[C@H](C)NC(=O)[C@H](CC(C)C)NC(=O)[C@H](Cc1ccccc1)NC(=O)CNC(=O)[C@@H](NC(=O)[C@@H](N)Cc1ccc(O)cc1)[C@@H](C)O)C(N)=O` (H-YTGFLANL[Aib]EKALKS(βGlc)L-NH2): the results for the Ki in experiment [1], in experiment [2] and in experiment [3] were 21 nM, 39 nM and 9.7 nM, respectively.
Consider `CC(C)C[C@H](NC(=O)[C@H](CO[C@@H]1O[C@H](CO)[C@@H](O)[C@H](O)[C@H]1O)NC(=O)[C@H](CCCCN)NC(=O)[C@H](CC(C)C)NC(=O)[C@H](C)NC(=O)[C@H](CCCCN)NC(=O)[C@H](CCC(=O)O)NC(=O)C(C)(C)NC(=O)[C@H](CC(C)C)NC(=O)[C@H](CC(N)=O)NC(=O)CNC(=O)CNC(=O)[C@H](Cc1ccccc1)N(C)C(=O)CNC(=O)[C@@H](C)NC(=O)[C@@H](N)Cc1ccc(O)cc1)C(N)=O`, for which the Ki in experiment [1] came to 1500 nM; in experiment [2], 2.8 nM; in experiment [3] it was 59 nM.
As for `CC(C)C[C@H](NC(=O)[C@H](CO[C@@H]1O[C@H](CO)[C@@H](O)[C@H](O)[C@H]1O)NC(=O)CCCNC(=O)[C@H](CC(C)C)NC(=O)[C@H](Cc1ccccc1)NC(=O)CNC(=O)[C@@H](NC(=O)[C@@H](N)Cc1ccc(O)cc1)[C@@H](C)O)C(N)=O` (H-YTGFL[GABA]S(βGlc)L-NH2), the Ki in experiment [1] was 15 nM; in experiment [2] it was 6.6 nM; in experiment [3], 71 nM. Also, the A50 is 0.06 nmol in experiment [5] and 2.54 µmol/kg in experiment [6].
In the case of `CC(C)C[C@H](NC(=O)[C@H](CO[C@@H]1O[C@H](CO)[C@@H](O)[C@H](O)[C@H]1O)NC(=O)[C@H](CCCCN)NC(=O)[C@H](CC(C)C)NC(=O)[C@H](C)NC(=O)[C@H](CCCCN)NC(=O)[C@H](CCCCN)NC(=O)C(C)(C)NC(=O)[C@H](CC(C)C)NC(=O)[C@H](CC(N)=O)NC(=O)CNC(=O)CNC(=O)[C@H](Cc1ccccc1)N(C)C(=O)CNC(=O)[C@@H](C)NC(=O)[C@@H](N)Cc1ccc(O)cc1)C(N)=O`, the values for the Ki in experiment [2] and in experiment [3] were 21 nM and 430 nM, respectively. The Activity in experiment [4] is 0%.
On to `CC(C)C[C@H](NC(=O)[C@H](CO)NC(=O)CCCNC(=O)[C@H](CC(C)C)NC(=O)[C@H](Cc1ccccc1)NC(=O)CNC(=O)[C@@H](NC(=O)[C@@H](N)Cc1ccc(O)cc1)[C@@H](C)O)C(N)=O` (H-YTGFL[GABA]SL-NH2), for which the Ki in experiment [1] came to 6.6 nM; in experiment [2], 3.8 nM; in experiment [3], 39 nM. Besides, the A50 in experiment [5] was 0.06 nmol; in experiment [6], above 11.3 µmol/kg.
Take `CC(C)C[C@H](NC(=O)[C@H](CO[C@@H]1O[C@H](CO)[C@@H](O)[C@H](O)[C@H]1O)NC(=O)[C@H](CCCCN)NC(=O)[C@H](CC(C)C)NC(=O)[C@H](C)NC(=O)[C@H](CCCCN)NC(=O)[C@H](CCC(=O)O)NC(=O)C(C)(C)NC(=O)[C@H](CC(C)C)NC(=O)[C@H](CC(N)=O)NC(=O)[C@@H]1CCCN1C(=O)[C@@H]1CCCN1C(=O)[C@H](Cc1ccccc1)N(C)C(=O)CNC(=O)[C@@H](C)NC(=O)[C@@H](N)Cc1ccc(O)cc1)C(N)=O`: the Ki was 2300 nM in experiment [1], 15 nM in experiment [2] and 19 nM in experiment [3].
With `CC(C)C[C@H](NC(=O)[C@H](CO[C@@H]1O[C@H](CO)[C@@H](O)[C@H](O)[C@H]1O)NC(=O)[C@H](CCCCN)NC(=O)[C@H](CC(C)C)NC(=O)[C@H](C)NC(=O)[C@H](CCCCN)NC(=O)[C@H](CCC(=O)O)NC(=O)C(C)(C)NC(=O)[C@H](CC(C)C)NC(=O)[C@H](CC(N)=O)NC(=O)[C@@H]1CCCN1C(=O)CNC(=O)[C@H](Cc1ccccc1)N(C)C(=O)CNC(=O)[C@@H](C)NC(=O)[C@@H](N)Cc1ccc(O)cc1)C(N)=O`, the Ki in experiment [1] was 840 nM; in experiment [2], 3.2 nM; in experiment [3], 45 nM.
For the compound `CC(C)C[C@H](NC(=O)[C@H](CO[C@@H]1O[C@H](CO)[C@@H](O)[C@H](O)[C@H]1O)NC(=O)[C@H](CCCCN)NC(=O)[C@H](CC(C)C)NC(=O)[C@H](C)NC(=O)[C@H](CCCCN)NC(=O)[C@H](CCC(=O)O)NC(=O)C(C)(C)NC(=O)[C@H](CC(C)C)NC(=O)[C@H](CC(N)=O)NC(=O)[C@@H]1CCCN1C(=O)[C@H](Cc1ccccc1)N(C)C(=O)CNC(=O)[C@@H](C)NC(=O)[C@@H](N)Cc1ccc(O)cc1)C(N)=O`, the results for the Ki in experiment [2] and in experiment [3] were 8.8 nM and 340 nM, respectively. In experiment [4], this compound gave an Activity of 31%.

These data come from ChEMBL document CHEMBL3596173, “Structural Requirements for CNS Active Opioid Glycopeptides” (J Med Chem, 2015).
